{"source": "paper PMC6510378", "about": "(Clinical and Translational Science, 2019)", "key": {"[1]": {"assay": "Safety and tolerability, SAD study", "type": "in vivo, human", "method_in_brief": "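Safety was assessed from treatment-emergent adverse events: nature, frequency, severity, onset/offset and relatedness to study drug, coded by MedDRA system organ class. Also assessed were haematology, serum chemistry, urinalysis, physical examination with vital signs, and ECGs. CNS scales used were Bond and Lader VAS, ARCI-49 and Profile of Mood States. Data were summarized descriptively.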"}, "[2]": {"assay": "Urine PK, 10-mg, 20-mg and 50-mg cohorts", "type": "in vivo, human", "settings": "parent ASP3662", "method_in_brief": "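Urine drug concentration was measured by validated HPLC-MS/MS. Subjects were healthy young Japanese, young non-Japanese and elderly non-Japanese adults given oral doses of 10, 20 or 50 mg: single dose day 1, 4-day washout, then once daily on days 5–18. Dosing was fasted on PK days.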"}, "[3]": {"assay": "SAD study plasma PK, single oral dose, healthy young subjects", "type": "in vivo, human", "settings": "for Cmax / Tmax / AUC(0-inf) / half-life: human, plasma, po; for AUC(0-inf): AUCinf; for half-life: t½", "method_in_brief": "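Healthy adults aged 18–55, randomized 6 active : 2 placebo per cohort, received a single fasted oral dose (1–60 mg) with 240 mL water. Serial blood was drawn predose to 72 h, plus 96 and 120 h in the 6, 30 and 60 mg cohorts. Plasma drug was measured by validated HPLC-MS/MS, with below-limit values set to zero. Dose proportionality used a power model on log-transformed dose.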"}, "human 11β‐HSD1": {"molecular_target": "human 11β‐HSD1", "settings": "competitive binding; ref Internal study reports 3662‐PH‐0001 and 3662‐PH‐0001‐0004; cited from earlier work"}, "11β‐HSD2": {"molecular_target": "T1, 11β‐HSD2 (Homo sapiens, UniProt P80365)", "T1 sequence (P80365 1-405)": "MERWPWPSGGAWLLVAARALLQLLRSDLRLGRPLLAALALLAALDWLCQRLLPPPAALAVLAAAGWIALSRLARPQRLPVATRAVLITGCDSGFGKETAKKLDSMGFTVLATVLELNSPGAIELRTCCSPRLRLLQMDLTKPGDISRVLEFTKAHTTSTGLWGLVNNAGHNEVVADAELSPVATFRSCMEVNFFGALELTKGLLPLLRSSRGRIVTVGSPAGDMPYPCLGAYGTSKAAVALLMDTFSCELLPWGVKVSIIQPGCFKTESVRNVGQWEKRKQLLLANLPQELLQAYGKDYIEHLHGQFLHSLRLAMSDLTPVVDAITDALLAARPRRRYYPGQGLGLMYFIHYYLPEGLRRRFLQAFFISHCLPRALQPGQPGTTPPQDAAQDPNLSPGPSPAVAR", "assay": "Urine 11β-HSD2 activity", "type": "in vivo", "settings": "up to 50 mg q.d. for 14 days", "method_in_brief": "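Renal 11β-HSD2 activity was taken as the urinary cortisol/cortisone ratio. Subjects were healthy young Japanese, young non-Japanese and elderly non-Japanese adults on oral placebo or drug (10, 20 or 50 mg), single dose day 1 then once daily on days 5–18. The ratio was assessed on days 1 and 18.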"}, "[4]": {"settings": "3 mg, Median, single oral dose 3 mg, n=6"}, "[5]": {"settings": "3 mg, Min–max, single oral dose 3 mg, n=6"}, "[6]": {"settings": "6 mg, Mean (SD), single oral dose 6 mg, n=6"}, "[7]": {"settings": "6 mg, Median, single oral dose 6 mg, n=6"}, "[8]": {"settings": "6 mg, Min–max, single oral dose 6 mg, n=6"}, "[9]": {"settings": "10 mg, Mean (SD), single oral dose 10 mg, n=3"}, "[10]": {"settings": "10 mg, Median, single oral dose 10 mg, n=3"}, "[11]": {"settings": "10 mg, Min–max, single oral dose 10 mg, n=3"}, "[12]": {"settings": "10 mg, Median, single oral dose 10 mg, n=6"}, "[13]": {"settings": "10 mg, Min–max, single oral dose 10 mg, n=6"}, "[14]": {"settings": "30 mg, Mean (SD), single oral dose 30 mg, n=6"}, "[15]": {"settings": "30 mg, Median, single oral dose 30 mg, n=6"}, "[16]": {"settings": "30 mg, Min–max, single oral dose 30 mg, n=6"}, "[17]": {"settings": "60 mg, Mean (SD), single oral dose 60 mg, n=6"}, "[18]": {"settings": "60 mg, Median, single oral dose 60 mg, n=6"}, "[19]": {"settings": "60 mg, Min–max, single oral dose 60 mg, n=6"}}}
{"compound": "Cn1c(-c2ccc(C(N)=O)cc2F)nnc1C(C)(C)Oc1c(F)cc(Cl)cc1F", "note": "[ASP3662]", "values": [{"measurement": "clinically relevant finding (vital signs)", "setting": "[1]; after a single dose of 6 mg", "value": "clinically significant orthostatic hypotension"}, {"measurement": "overall safety and tolerability", "setting": "[1]; single oral doses up to 60 mg", "value": "safe and well tolerated"}, {"measurement": "amount recovered from urine", "setting": "[2]", "value": "< 0.3 % of the administered dose"}, {"measurement": "Cmax", "setting": "[3]; 1 mg, Mean (SD), single oral dose 1 mg, n=6", "value": 0.0433, "unit": "ng/mL"}, {"measurement": "Cmax", "setting": "[3]; 1 mg, Min–max, single oral dose 1 mg, n=6", "value": "< 0.14", "unit": "ng/mL"}, {"measurement": "Tmax", "setting": "[3]; 1 mg, Median, single oral dose 1 mg, n=2", "value": 0.75, "unit": "h"}, {"measurement": "Tmax", "setting": "[3]; 1 mg, Min–max, single oral dose 1 mg, n=2", "value": "0.5 to 1", "unit": "h"}, {"measurement": "Cmax", "setting": "[3]; 3 mg, Mean (SD), single oral dose 3 mg, n=6", "value": 3.54, "unit": "ng/mL"}, {"measurement": "Cmax", "setting": "[3]; [4]", "value": 1.6, "unit": "ng/mL"}, {"measurement": "Cmax", "setting": "[3]; [5]", "value": "0.38 to 9.24", "unit": "ng/mL"}, {"measurement": "Tmax", "setting": "[3]; [4]", "value": 2.5, "unit": "h"}, {"measurement": "Tmax", "setting": "[3]; [5]", "value": "1 to 4.02", "unit": "h"}, {"measurement": "AUC(0-inf)", "setting": "[3]; [6]", "value": 405, "unit": "ng·h/mL"}, {"measurement": "AUC(0-inf)", "setting": "[3]; [7]", "value": 410, "unit": "ng·h/mL"}, {"measurement": "AUC(0-inf)", "setting": "[3]; [8]", "value": "169 to 660", "unit": "ng·h/mL"}, {"measurement": "Cmax", "setting": "[3]; [6]", "value": 28, "unit": "ng/mL"}, {"measurement": "Cmax", "setting": "[3]; [7]", "value": 30.5, "unit": "ng/mL"}, {"measurement": "Cmax", "setting": "[3]; [8]", "value": "10.8 to 43.7", "unit": "ng/mL"}, {"measurement": "Tmax", "setting": "[3]; [7]", "value": 1.75, "unit": "h"}, {"measurement": "Tmax", "setting": "[3]; [8]", "value": "1 to 4", "unit": "h"}, {"measurement": "half-life", "setting": "[3]; [6]", "value": 37.7, "unit": "h"}, {"measurement": "half-life", "setting": "[3]; [7]", "value": 37.9, "unit": "h"}, {"measurement": "half-life", "setting": "[3]; [8]", "value": "28.5 to 46.3", "unit": "h"}, {"measurement": "AUC(0-inf)", "setting": "[3]; [9]", "value": 858, "unit": "ng·h/mL"}, {"measurement": "AUC(0-inf)", "setting": "[3]; [10]", "value": 953, "unit": "ng·h/mL"}, {"measurement": "AUC(0-inf)", "setting": "[3]; [11]", "value": "620 to 1000", "unit": "ng·h/mL"}, {"measurement": "Cmax", "setting": "[3]; 10 mg, Mean (SD), single oral dose 10 mg, n=6", "value": 64, "unit": "ng/mL"}, {"measurement": "Cmax", "setting": "[3]; [12]", "value": 60.9, "unit": "ng/mL"}, {"measurement": "Cmax", "setting": "[3]; [13]", "value": "49 to 93.6", "unit": "ng/mL"}, {"measurement": "Tmax", "setting": "[3]; [12]", "value": 1.75, "unit": "h"}, {"measurement": "Tmax", "setting": "[3]; [13]", "value": "1 to 6", "unit": "h"}, {"measurement": "half-life", "setting": "[3]; [9]", "value": 19.5, "unit": "h"}, {"measurement": "half-life", "setting": "[3]; [10]", "value": 21.9, "unit": "h"}, {"measurement": "half-life", "setting": "[3]; [11]", "value": "13.7 to 23", "unit": "h"}, {"measurement": "AUC(0-inf)", "setting": "[3]; [14]", "value": 3620, "unit": "ng·h/mL"}, {"measurement": "AUC(0-inf)", "setting": "[3]; [15]", "value": 3370, "unit": "ng·h/mL"}, {"measurement": "AUC(0-inf)", "setting": "[3]; [16]", "value": "1630 to 6770", "unit": "ng·h/mL"}, {"measurement": "Cmax", "setting": "[3]; [14]", "value": 258, "unit": "ng/mL"}, {"measurement": "Cmax", "setting": "[3]; [15]", "value": 239, "unit": "ng/mL"}, {"measurement": "Cmax", "setting": "[3]; [16]", "value": "151 to 386", "unit": "ng/mL"}, {"measurement": "Tmax", "setting": "[3]; [15]", "value": 3.5, "unit": "h"}, {"measurement": "Tmax", "setting": "[3]; [16]", "value": "1.5 to 4", "unit": "h"}, {"measurement": "half-life", "setting": "[3]; [14]", "value": 17.6, "unit": "h"}, {"measurement": "half-life", "setting": "[3]; [15]", "value": 17.4, "unit": "h"}, {"measurement": "half-life", "setting": "[3]; [16]", "value": "14.5 to 20.2", "unit": "h"}, {"measurement": "AUC(0-inf)", "setting": "[3]; [17]", "value": 8190, "unit": "ng·h/mL"}, {"measurement": "AUC(0-inf)", "setting": "[3]; [18]", "value": 8460, "unit": "ng·h/mL"}, {"measurement": "AUC(0-inf)", "setting": "[3]; [19]", "value": "5440 to 12500", "unit": "ng·h/mL"}, {"measurement": "Cmax", "setting": "[3]; [17]", "value": 595, "unit": "ng/mL"}, {"measurement": "Cmax", "setting": "[3]; [18]", "value": 566, "unit": "ng/mL"}, {"measurement": "Cmax", "setting": "[3]; [19]", "value": "439 to 865", "unit": "ng/mL"}, {"measurement": "Tmax", "setting": "[3]; [18]", "value": 3.5, "unit": "h"}, {"measurement": "Tmax", "setting": "[3]; [19]", "value": "2 to 4", "unit": "h"}, {"measurement": "half-life", "setting": "[3]; [17]", "value": 14.8, "unit": "h"}, {"measurement": "half-life", "setting": "[3]; [18]", "value": 14.6, "unit": "h"}, {"measurement": "half-life", "setting": "[3]; [19]", "value": "13.1 to 17.3", "unit": "h"}, {"measurement": "CL/F, Mean (SD)", "setting": "[3]; single oral dose 6 mg, n=6", "value": "18.38 (9.909) L/hour"}, {"measurement": "CL/F, Median", "setting": "[3]; single oral dose 6 mg, n=6", "value": 15.62, "unit": "L/h"}, {"measurement": "CL/F, Min–max", "setting": "[3]; single oral dose 6 mg, n=6", "value": "9.09 to 35.4", "unit": "L/h"}, {"measurement": "CL/F, Mean (SD)", "setting": "[3]; single oral dose 10 mg, n=3", "value": "12.20 (3.403) L/hour"}, {"measurement": "CL/F, Median", "setting": "[3]; single oral dose 10 mg, n=3", "value": 10.49, "unit": "L/h"}, {"measurement": "CL/F, Min–max", "setting": "[3]; single oral dose 10 mg, n=3", "value": "9.99 to 16.1", "unit": "L/h"}, {"measurement": "CL/F, Mean (SD)", "setting": "[3]; single oral dose 30 mg, n=6", "value": "10.05 (4.856) L/hour"}, {"measurement": "CL/F, Median", "setting": "[3]; single oral dose 30 mg, n=6", "value": 9.012, "unit": "L/h"}, {"measurement": "CL/F, Min–max", "setting": "[3]; single oral dose 30 mg, n=6", "value": "4.43 to 18.4", "unit": "L/h"}, {"measurement": "CL/F, Mean (SD)", "setting": "[3]; single oral dose 60 mg, n=6", "value": "7.933 (2.407) L/hour"}, {"measurement": "CL/F, Median", "setting": "[3]; single oral dose 60 mg, n=6", "value": 7.091, "unit": "L/h"}, {"measurement": "CL/F, Min–max", "setting": "[3]; single oral dose 60 mg, n=6", "value": "4.81 to 11.0", "unit": "L/h"}, {"measurement": "Ki", "setting": "human 11β‐HSD1", "value": 5.3, "unit": "nM"}, {"measurement": "change in urinary cortisol to cortisone ratio relative to PBO", "setting": "11β‐HSD2", "value": "no noteworthy changes"}]}
